Measurements from different studies.
Compare with care: the assays were run in different laboratories.
EGFR T790M: Epidermal growth factor receptor (EGFR, Homo sapiens, UniProt P00533, T790M)
EGFR: Epidermal growth factor receptor (EGFR, Homo sapiens, UniProt P00533)
EGFR L858R: Epidermal growth factor receptor (EGFR, Homo sapiens, UniProt P00533, L858R)
EGFR L858R/T790M: Epidermal growth factor receptor (EGFR, Homo sapiens, UniProt P00533, L858R/T790M)
EGFR G719C: Epidermal growth factor receptor (EGFR, Homo sapiens, UniProt P00533, G719C)
EGFR del746-750: Epidermal growth factor receptor (EGFR, Homo sapiens, UniProt P00533, del746-750)
EGFR del752-759: Epidermal growth factor receptor (EGFR, Homo sapiens, UniProt P00533, del752-759)
EGFR del747-752/P753S: Epidermal growth factor receptor (EGFR, Homo sapiens, UniProt P00533, del747-752/P753S)
EGFR A750P/del747-749: Epidermal growth factor receptor (EGFR, Homo sapiens, UniProt P00533, A750P/del747-749)

Structure (SMILES)	target	assay	conditions	remaining binding [%]
CSc1cccnc1N1CCN(Cc2nc3ccccc3[nH]2)CC1	EGFR T790M	cell-free assay, competition with immobilised ligand	1 µM	85
C[C@@H]1CCN(c2nccc(-c3cnn4ncccc34)n2)C1	EGFR	binding	1 µM	100
CN1CCN(c2ccc(Nc3nccc(-c4ccccc4)n3)cc2C(F)(F)F)CC1	EGFR T790M	binding	10 µM	77
CCN1CCN(Cc2ccc(C(=O)Nc3ccc(C)c(Oc4ccc5c(c4)CC(=O)N5)c3)cc2C(F)(F)F)CC1	EGFR L858R	binding, competition with immobilised ligand	1 µM	100
FC(F)(F)c1ccc2c(c1)nc(-c1cccnc1)n2C1CC1	Epidermal growth factor receptor (EGFR, Homo sapiens, UniProt P00533, G719S)	cell-free assay, competition with immobilised ligand	1 µM	93
N[C@H]1CCN(c2nccc(-c3cnn4ncccc34)n2)C1	EGFR L858R/T790M	binding	1 µM	89
O=C(NCCCN1CCOCC1)c1ccc(Nc2ncc(Cl)c(-c3ccc(Cl)s3)n2)cc1	EGFR	binding, competition with immobilised ligand	1 µM	89
COc1cnc(Nc2cccc(S(N)(=O)=O)c2)nc1N1CCN(c2ccccc2)CC1	EGFR G719C	binding, competition with immobilised ligand	1 µM	100
NS(=O)(=O)c1cc(NC(=O)Cc2ccccc2)ccc1Oc1cccc(Cl)c1	EGFR L858R/T790M	cell-free assay, competition with immobilised ligand	1 µM	75
CN(C)c1ncc(F)c(-c2cnn3ncccc23)n1	EGFR del746-750	binding	1 µM	100
CC(=O)Nc1c(C(C)=O)c(=O)n(C)c2nc(-c3ccc(Cl)cc3Cl)c(-c3ccc(Cl)cc3)cc12	Epidermal growth factor receptor (EGFR, Homo sapiens, UniProt P00533, del747-750/T751S)	cell-free assay, competition with immobilised ligand	1 µM	100
CN(CCCC(F)(F)F)c1nccc(-c2cnn3ncccc23)n1	EGFR del752-759	binding	1 µM	85
Nc1ncc2c(n1)-c1c([nH]c3ccc(C#CC4CC4)cc13)CCCC2	EGFR G719C	binding, competition with immobilised ligand	1 µM	91
O=C(Nc1c[nH]nc1C(=O)NC1CCNCC1)c1cc(F)cc(F)c1	EGFR L858R/T790M	binding, competition with immobilised ligand	1 µM	100
CC1CCCN1c1nccc(-c2cnn3ncccc23)n1 (stereo not shown)	EGFR L858R/T790M	binding	1 µM	100
CN(C)CC#Cc1ccc(OCCCc2sc(N3CCc4cccc(C(=O)Nc5nc6ccccc6s5)c4C3)nc2C(=O)O)c(F)c1	EGFR del747-752/P753S	cell-free assay, competition with immobilised ligand	1 µM	100

Structure (SMILES)	target	assay	conditions	remaining binding [%]
O=C(NCC1CCOCC1)c1n[nH]cc1NC(=O)c1c(F)cccc1F	EGFR T790M	binding, competition with immobilised ligand	1 µM	93
c1cncc(-c2cccc(Nc3nccc(NC4CCCCC4)n3)c2)c1	EGFR del747-752/P753S	binding, competition with immobilised ligand	10 µM	42
CNCc1ccccc1-c1csc([C@@H](C)Nc2nc(C)nc3cc(OC)c(OC)cc23)c1	EGFR del752-759	cell-free assay, competition with immobilised ligand	1 µM	63
O=C(c1ccc(Nc2ncc(Cl)c(-c3cc4ccccc4s3)n2)cc1)N1CCC(N2CCCC2)CC1	EGFR	binding, competition with immobilised ligand	1 µM	90
COc1ncc2cc3ccccc3nc2c1C#N	EGFR	cell-free assay, competition with immobilised ligand	5 µM	94
c1cnn2ncc(-c3ccnc(N4CCC45COC5)n3)c2c1	EGFR L858R/T790M	binding	1 µM	65
CNC(=O)[C@@H]1CC[C@@H](n2c(-c3ccc4cnccc4c3)nc3ccc(C(=O)NCc4cccc(C(N)=O)c4)cc32)C1	EGFR L858R/T790M	binding, competition with immobilised ligand	1 µM	92
O=C(c1ccc(Nc2nccc(-c3cc4ccccc4s3)n2)cc1)N1CCC(N2CCCC2)CC1	EGFR L858R	binding, competition with immobilised ligand	1 µM	100
COc1cnc(Nc2cccc(S(N)(=O)=O)c2)nc1N1CCN(c2ccccc2)C(=O)C1	EGFR A750P/del747-749	binding, competition with immobilised ligand	1 µM	92
Cc1cnc(Nc2ccc(C(=O)N3CCC(N4CCCC4)CC3)cc2)nc1-c1cc2ccccc2s1	EGFR del752-759	binding, competition with immobilised ligand	1 µM	84
F[C@@H]1CCN(c2nccc(-c3cnn4ncccc34)n2)C1	EGFR	binding	1 µM	91
c1ccc(N2CCN(Cc3nc4ccccc4[nH]3)CC2)nc1	EGFR A750P/del747-749	cell-free assay, competition with immobilised ligand	1 µM	100
O=C(NCCCN1CCOCC1)c1ccc(Nc2nccc(-c3cc4ccccc4s3)n2)cc1	EGFR del746-750	binding, competition with immobilised ligand	1 µM	100
CCOC(=O)c1cc2cc(-c3cc(C(=O)NCc4ccc(C(=O)O)cc4)nn3C)ccc2[nH]1	EGFR G719C	cell-free assay, competition with immobilised ligand	0.1 µM	100
O=C(c1ccc(Nc2ncc(Cl)c(-c3ccc(Cl)s3)n2)cc1)N1CCC(N2CCCC2)CC1	Epidermal growth factor receptor (EGFR, Homo sapiens, UniProt P00533, L861Q)	binding, competition with immobilised ligand	1 µM	100
